Reference: ChEMBL document CHEMBL1155265, “Design, synthesis and in vitro antibacterial/antifungal evaluation of novel 1-ethyl-6-fluoro-1,4-dihydro-4-oxo-7(1-piperazinyl)quinoline-3-carboxylic acid derivatives” (2009)

Key:
Assay type in all cases: functional
[1] = test system: Xanthomonas oryzae; experiment: Antibacterial activity against Xanthomonas oryzae at 50 mg/L after 24 hrs by agar well diffusion method; conditions: read-out: DIZ
[2] = test system: Xanthomonas axonopodis; experiment: Antibacterial activity against Xanthomonas axonopodis at 50 mg/L after 24 hrs by agar well diffusion method; conditions: read-out: DIZ
Procedure, shortened: (§1)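 Bacteria plated as 0.8 mL of 24-h-old inoculum mixed into 60 mL sterile molten agar cooled to 45 °C, poured into three dishes. Wells bored with centres at least 24 mm apart. Test sample at 50 mg/L in DMSO added to wells. DMSO served as negative control and agricultural streptomycin sulfate as positive control. Read-out was inhibition zone diameter (mm).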

[3] = test system: Erwinia; experiment: Antibacterial activity against Erwinia aroideae at 50 mg/L after 24 hrs by agar well diffusion method; conditions: read-out: DIZ; procedure, shortened: as §1
[4] = test system: Bacillus subtilis; experiment: Antibacterial activity against Bacillus subtilis at 50 mg/L after 24 hrs by agar well diffusion method; conditions: read-out: DIZ; procedure, shortened: as §1
[5] = test system: Ralstonia solanacearum; experiment: Antibacterial activity against Ralstonia solanacearum at 50 mg/L after 24 hrs by agar well diffusion method; conditions: read-out: DIZ
[6] = test system: Rhizoctonia solani; experiment: Antifungal activity against Rhizoctonia solani at 200 mg/L by plate growth rate method; conditions: read-out: GI
Procedure, shortened: (§2)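 Compound dissolved in DMSO and mixed into molten PDA at 45 °C at 200 mg/L, then plates allowed to set. A 5 mm mycelial agar disc was placed at the centre. Plates were incubated at 28 °C in the dark until the untreated control covered the plate. Colony diameters were measured and growth inhibition calculated by Abbott's formula. Each compound was tested three times.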

[7] = test system: Fusarium graminearum; experiment: Antifungal activity against Gibberella zeae at 200 mg/L by plate growth rate method; conditions: read-out: GI
Procedure, shortened: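 Plate growth rate method: compound dissolved in DMSO, mixed into sterile PDA at 45 °C to 200 mg/L, plates poured. A 5 mm mycelium agar disc placed centrally; incubated at 28 °C in the dark until the untreated control covered the plate. Colony diameters measured; growth inhibition computed by Abbott's formula. Each compound tested three times.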

[8] = test system: Cytospora mali; experiment: Antifungal activity against Valsa mali at 200 mg/L by plate growth rate method; conditions: read-out: GI; procedure, shortened: as §2

SMILES | zone of inhibition at 50 µg/mL [1] [mm] | zone of inhibition at 50 µg/mL [2] [mm] | zone of inhibition at 50 µg/mL [3] [mm] | zone of inhibition at 50 µg/mL [4] [mm] | zone of inhibition at 50 µg/mL [5] [mm] | inhibition of growth at 200 µg/mL [6] [%] | inhibition of growth at 200 µg/mL [7] [%] | inhibition of growth at 200 µg/mL [8] [%]
CCn1cc(C(=O)O)c(=O)c2cc(F)c(N3CCN(C(=O)c4ccco4)CC3)cc21 | 22.9 | 15.5 | 13.8 | 22.5 | 9.81 | 14 | 7 | 8
CCn1cc(C(=O)O)c(=O)c2cc(F)c(N3CCN(C(=O)/C=C/c4ccccc4)CC3)cc21 | 11.7 | 12.1 | 10.8 | 15.2 | 4.64 | 29 | 5 | 9
CCn1cc(C(=O)O)c(=O)c2cc(F)c(N3CCN(C(=O)COc4ccccc4OC)CC3)cc21 | 11.9 | 11 | 12.9 | 17.7 | 4.97 | 0 | 14 | 7
CCn1cc(C(=O)O)c(=O)c2cc(F)c(N3CCN(C(=O)c4ccc(Br)o4)CC3)cc21 | 13 | 12.1 | 13.7 | 18.9 | 6.72 | 47 | 26 | 27
CCn1cc(C(=O)O)c(=O)c2cc(F)c(N3CCN(C(=O)/C=C/c4ccco4)CC3)cc21 | 15.3 | 12.9 | 14.9 | 19.4 | 5.72 | 20 | 8 | 7
CCn1cc(C(=O)O)c(=O)c2cc(F)c(N3CCN(C(=O)/C=C/c4ccc(Cl)cc4Cl)CC3)cc21 | 4.44 | 5.91 | 2.92 | 2.08 | 0 | 0 | 2 | 6
CCn1cc(C(=O)O)c(=O)c2cc(F)c(N3CCN(C(=O)c4ccccc4Br)CC3)cc21 | 16.5 | 14.6 | 16.2 | 20.1 | 8.14 | 15 | 34 | 44
